Test results published in ChEMBL document CHEMBL1142707, “Bisaryloxime ethers as potent inhibitors of transthyretin amyloid fibril formation” (J Med Chem, 2005).
Each block holds one molecule with its values, some of them ahead of it.

Tests used:
[1] = target: Transthyretin (Homo sapiens) (UniProt P02766); assay: Percentage of WT-TTR (3.6 uM) amyloid fibril formation at pH 4.4 upon incubation with the compound (7.2 uM)
How it was run: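 WT-TTR (7.2 µM, 0.4 mg/mL) in 10 mM phosphate pH 7.2, 100 mM KCl, 1 mM EDTA was preincubated 30 min at 37 °C with inhibitor added from a 1.44 mM DMSO stock. An equal volume of 200 mM acetate pH 4.2 brought the sample to pH 4.4 (3.6 µM TTR, 7.2 µM compound final). Left 72 h at 37 °C, vortexed, turbidity read at 350 and 400 or 500 nm. Run in duplicate or triplicate.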

[2] = target: Transthyretin (Homo sapiens) (UniProt P02766); assay: Binding stoichiometry to TTR in human blood plasma determined by antibody capture/HPLC method; assay type: cell-free
How it was run: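 Human blood plasma spiked to 10.8 µM test compound from a 2.16 mM DMSO stock and incubated 24 h at 37 °C. Plasma was precleared with plain Sepharose for 1 h at 4 °C, then split into three aliquots for anti-TTR antibody-resin capture (20 min, 4 °C) in 10 mM Tris pH 8.0, 140 mM NaCl. Resin washed, eluted with 100 mM triethylamine pH 11.5, eluate analysed by HPLC for compound:TTR stoichiometry.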

[3] = target: Transthyretin (Homo sapiens) (UniProt P02766); assay: Percentage compound remaining at the conclusion of the acid-mediated fibril formation assay (72 h), assay conditions compound (7.2 uM), WT-TTR (3.6 uM, pH 4.4, 37C)
How it was run: (§1)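 Compound at 7.2 µM was incubated in the dark with or without 3.6 µM WT-TTR under acid fibril conditions (pH 4.4, 37 °C, 72 h). Analytical RP-HPLC peak area of the compound at the end was compared with the area at the start. Measurement error stated as 4%.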

[4] = target: Transthyretin (Homo sapiens) (UniProt P02766); assay: Percentage compound remaining at the conclusion of the acid-mediated fibril formation assay (72 h) in absence of TTR, assay conditions, compound (7.2 uM), pH 4.4, 37C; how it was run: as §1

Compound: O=C(O)c1cccc(/C=N/Oc2cc(F)cc(F)c2)c1
Binding stoichiometry [2]: < 0.5 | Formation [1]: 6%

Compound: Clc1cc(Cl)cc(O/N=C/c2ccccc2)c1
Formation [1]: 39%

Compound: O=C(O)c1cccc(O/N=C/c2ccccc2C(=O)O)c1
Formation [1]: 94%

Compound: Fc1cc(F)cc(O/N=C/c2ccccc2C(F)(F)F)c1
Formation [1]: 71%

Compound: O=C(O)c1cccc(O/N=C/c2cc(Br)c(O)c(Br)c2)c1
Binding stoichiometry [2]: < 0.5 | Formation [1]: 0%

Compound: O=C(O)c1ccccc1O/N=C/c1cc(Cl)cc(Cl)c1
Activity [3]: 74% | Activity [4]: 4% | Binding stoichiometry [2]: < 0.5 | Formation [1]: 1%

Compound: FC(F)(F)c1ccc(/C=N/Oc2ccccc2)cc1
Formation [1]: 98%

Compound: O=C(O)c1ccccc1O/N=C/c1c(Cl)cccc1Cl
Formation [1]: 59%

Compound: FC(F)(F)c1ccc(/C=N/Oc2ccccc2C(F)(F)F)cc1
Formation [1]: 81%

Compound: FC(F)(F)c1ccccc1O/N=C/c1c(Cl)cccc1Cl
Formation [1]: 15%

Compound: FC(F)(F)c1ccc(/C=N/Oc2cccc(C(F)(F)F)c2)cc1
Formation [1]: 93%

Compound: Oc1c(Br)cc(/C=N/Oc2cc(Cl)cc(Cl)c2)cc1Br
Binding stoichiometry [2]: 0.69 | Formation [1]: 3%

Compound: O=C(O)c1ccc(/C=N/Oc2cc(Cl)cc(Cl)c2)cc1
Binding stoichiometry [2]: 0.78 | Formation [1]: 9%

Compound: O=C(O)c1ccc(O/N=C/c2ccc(C(F)(F)F)cc2)cc1
Formation [1]: 94%

Compound: O=C(O)c1ccccc1O/N=C/c1cccc(C(F)(F)F)c1
Formation [1]: 74%

Compound: Fc1cc(F)cc(O/N=C/c2c(Cl)cccc2Cl)c1
Formation [1]: 24%

Compound: O=C(O)c1ccc(O/N=C/c2cccc(C(F)(F)F)c2)cc1
Formation [1]: 50%

Compound: O=C(O)c1ccc(/C=N/Oc2ccccc2)cc1
Formation [1]: 77%

Compound: Clc1cc(Cl)cc(O/N=C/c2c(Cl)cccc2Cl)c1
Formation [1]: 62%

Compound: FC(F)(F)c1cccc(/C=N/Oc2ccccc2)c1
Formation [1]: 92%

Compound: O=C(O)c1ccc(O/N=C/c2cc(I)c(O)c(I)c2)cc1
Activity [3]: 83% | Activity [4]: 91% | Binding stoichiometry [2]: < 0.5 | Formation [1]: 1%

Compound: FC(F)(F)c1cccc(O/N=C/c2ccccc2C(F)(F)F)c1
Formation [1]: 83%

Compound: O=C(O)c1ccc(O/N=C/c2cccc(C(=O)O)c2)cc1
Formation [1]: 13%

Compound: Oc1c(Br)cc(/C=N/Oc2cc(F)cc(F)c2)cc1Br
Binding stoichiometry [2]: 1.42 | Formation [1]: 3%

Compound: O=C(O)c1ccccc1/C=N/Oc1cc(Cl)cc(Cl)c1
Formation [1]: 30%

Compound: O=C(O)c1cccc(/C=N/Oc2cc(Cl)cc(Cl)c2)c1
Binding stoichiometry [2]: 0.56 | Formation [1]: 3%

Compound: FC(F)(F)c1ccccc1/C=N/Oc1ccccc1
Formation [1]: 65%

Compound: O=C(O)c1cccc(O/N=C/c2ccccc2)c1
Formation [1]: 50%

Compound: Fc1cc(F)cc(/C=N/Oc2cc(F)cc(F)c2)c1
Formation [1]: 94%

Compound: Oc1c(I)cc(/C=N/Oc2ccccc2)cc1I
Activity [3]: 79% | Activity [4]: 24% | Binding stoichiometry [2]: 0.89 | Formation [1]: 0%

Compound: Fc1cc(F)cc(O/N=C/c2cc(Cl)cc(Cl)c2)c1
Formation [1]: 90%

Compound: Oc1c(Br)cc(/C=N/Oc2ccccc2)cc1Br
Activity [3]: 76% | Activity [4]: 8% | Binding stoichiometry [2]: 1.02 | Formation [1]: 0%

Compound: O=C(O)c1ccccc1O/N=C/c1ccccc1
Formation [1]: 91%

Compound: FC(F)(F)c1cccc(/C=N/Oc2cc(Cl)cc(Cl)c2)c1
Formation [1]: 55%

Compound: Fc1cc(F)cc(/C=N/Oc2cc(Cl)cc(Cl)c2)c1
Formation [1]: 61%

Compound: O=C(O)c1ccc(O/N=C/c2cc(Br)c(O)c(Br)c2)cc1
Activity [3]: 81% | Activity [4]: 88% | Binding stoichiometry [2]: < 0.5 | Formation [1]: 0%

Compound: FC(F)(F)c1cccc(/C=N/Oc2cccc(C(F)(F)F)c2)c1
Formation [1]: 83%

Compound: Oc1c(I)cc(/C=N/Oc2cc(F)cc(F)c2)cc1I
Binding stoichiometry [2]: 1.83 | Formation [1]: 3%

Compound: O=C(O)c1cccc(O/N=C/c2ccc(C(F)(F)F)cc2)c1
Formation [1]: 83%

The next lines start with the values.

Formation [1]: 68%
Compound: FC(F)(F)c1ccc(/C=N/Oc2cc(Cl)cc(Cl)c2)cc1

Formation [1]: 84%
Compound: O=C(O)c1ccccc1/C=N/Oc1cccc(C(F)(F)F)c1

Formation [1]: 83%
Compound: FC(F)(F)c1ccccc1/C=N/Oc1ccccc1C(F)(F)F

Formation [1]: 27%
Compound: O=C(O)c1cccc(O/N=C/c2cccc(C(F)(F)F)c2)c1

Binding stoichiometry [2]: < 0.5 | Formation [1]: 9%
Compound: O=C(O)c1cccc(/C=N/Oc2cccc(C(F)(F)F)c2)c1

Binding stoichiometry [2]: < 0.5 | Formation [1]: 0%
Compound: O=C(O)c1cccc(O/N=C/c2cc(Cl)cc(Cl)c2)c1

Formation [1]: 97%
Compound: O=C(O)c1ccc(O/N=C/c2ccccc2C(=O)O)cc1

Binding stoichiometry [2]: 0.55 | Formation [1]: 4%
Compound: Oc1c(I)cc(/C=N/Oc2cc(Cl)cc(Cl)c2)cc1I

Formation [1]: 79%
Compound: O=C(O)c1cccc(/C=N/Oc2ccccc2)c1

Binding stoichiometry [2]: < 0.5 | Formation [1]: 0%
Compound: O=C(O)c1ccccc1O/N=C/c1cc(I)c(O)c(I)c1

Formation [1]: 63%
Compound: Clc1cccc(Cl)c1/C=N/Oc1ccccc1

Activity [3]: 98% | Activity [4]: 78% | Binding stoichiometry [2]: 1.86 | Formation [1]: 1%
Compound: Oc1c(Br)cc(/C=N/Oc2ccccc2C(F)(F)F)cc1Br

Formation [1]: 83%
Compound: FC(F)(F)c1cccc(O/N=C/c2ccccc2)c1

Formation [1]: 31%
Compound: O=C(O)c1ccc(/C=N/Oc2cccc(C(=O)O)c2)cc1

Formation [1]: 56%
Compound: Clc1cc(Cl)cc(/C=N/Oc2ccccc2)c1

Formation [1]: 88%
Compound: Fc1cc(F)cc(/C=N/Oc2cccc(C(F)(F)F)c2)c1

Binding stoichiometry [2]: 1.02 | Formation [1]: 4%
Compound: Oc1c(I)cc(/C=N/Oc2cccc(C(F)(F)F)c2)cc1I

Activity [3]: 100% | Activity [4]: 89% | Binding stoichiometry [2]: 1.71 | Formation [1]: 1%
Compound: Oc1c(I)cc(/C=N/Oc2ccccc2C(F)(F)F)cc1I

Formation [1]: 96%
Compound: C(=N\Oc1ccccc1)/c1ccccc1

Binding stoichiometry [2]: 0.71 | Formation [1]: 1%
Compound: O=C(O)c1cccc(O/N=C/c2c(Cl)cccc2Cl)c1

Formation [1]: 63%
Compound: Clc1cc(Cl)cc(/C=N/Oc2cc(Cl)cc(Cl)c2)c1

Formation [1]: 87%
Compound: O=C(O)c1ccc(/C=N/Oc2ccccc2C(=O)O)cc1

Formation [1]: 75%
Compound: Fc1cc(F)cc(/C=N/Oc2ccccc2C(F)(F)F)c1

Binding stoichiometry [2]: < 0.5 | Formation [1]: 0%
Compound: O=C(O)c1ccccc1O/N=C/c1cc(Br)c(O)c(Br)c1

Formation [1]: 95%
Compound: Fc1cc(F)cc(/C=N/Oc2ccccc2)c1

Formation [1]: 18%
Compound: O=C(O)c1ccc(O/N=C/c2cc(F)cc(F)c2)cc1

Formation [1]: 46%
Compound: O=C(O)c1ccc(/C=N/Oc2ccc(C(=O)O)cc2)cc1

Formation [1]: 77%
Compound: Fc1cc(F)cc(O/N=C/c2ccc(C(F)(F)F)cc2)c1

Formation [1]: 57%
Compound: FC(F)(F)c1cccc(/C=N/Oc2ccccc2C(F)(F)F)c1

Formation [1]: 21%
Compound: FC(F)(F)c1cccc(O/N=C/c2c(Cl)cccc2Cl)c1

Binding stoichiometry [2]: 0.53 | Formation [1]: 9%
Compound: O=C(O)c1ccc(O/N=C/c2cc(Cl)cc(Cl)c2)cc1

Formation [1]: 75%
Compound: O=C(O)c1ccccc1/C=N/Oc1ccccc1C(F)(F)F

Activity [3]: 84% | Activity [4]: 79% | Binding stoichiometry [2]: 1.31 | Formation [1]: 0%
Compound: O=C(O)c1ccc(O/N=C/c2ccccc2C(F)(F)F)cc1

Activity [3]: 77% | Activity [4]: 81% | Binding stoichiometry [2]: < 0.5 | Formation [1]: 0%
Compound: O=C(O)c1cccc(O/N=C/c2cc(I)c(O)c(I)c2)c1

Formation [1]: 91%
Compound: O=C(O)c1ccccc1/C=N/Oc1ccccc1

Formation [1]: 72%
Compound: FC(F)(F)c1cccc(O/N=C/c2cc(Cl)cc(Cl)c2)c1

Formation [1]: 87%
Compound: Fc1cc(F)cc(O/N=C/c2ccccc2)c1

Binding stoichiometry [2]: < 0.5 | Formation [1]: 9%
Compound: O=C(O)c1ccc(/C=N/Oc2cc(F)cc(F)c2)cc1

Formation [1]: 87%
Compound: O=C(O)c1cccc(/C=N/Oc2ccccc2C(=O)O)c1

Activity [3]: 88% | Activity [4]: 20% | Binding stoichiometry [2]: 1 | Formation [1]: 1%
Compound: O=C(O)c1cccc(O/N=C/c2ccccc2C(F)(F)F)c1

Formation [1]: 90%
Compound: O=C(O)c1ccccc1O/N=C/c1ccc(C(F)(F)F)cc1

Binding stoichiometry [2]: 1.07 | Formation [1]: 6%
Compound: O=C(O)c1cccc(/C=N/Oc2ccccc2C(F)(F)F)c1

Formation [1]: 32%
Compound: O=C(O)c1ccc(O/N=C/c2ccccc2)cc1

Formation [1]: 12%
Compound: O=C(O)c1ccc(/C=N/Oc2cccc(C(F)(F)F)c2)cc1

Formation [1]: 84%
Compound: O=C(O)c1ccccc1/C=N/Oc1cc(F)cc(F)c1

Formation [1]: 33%
Compound: FC(F)(F)c1ccccc1O/N=C/c1cc(Cl)cc(Cl)c1

Formation [1]: 86%
Compound: Fc1cc(F)cc(O/N=C/c2cccc(C(F)(F)F)c2)c1

Binding stoichiometry [2]: 1.17 | Formation [1]: 4%
Compound: Oc1c(Br)cc(/C=N/Oc2cccc(C(F)(F)F)c2)cc1Br

Formation [1]: 32%
Compound: FC(F)(F)c1ccccc1/C=N/Oc1cc(Cl)cc(Cl)c1

Formation [1]: 56%
Compound: FC(F)(F)c1ccccc1O/N=C/c1ccccc1

Activity [3]: 81% | Activity [4]: 85% | Binding stoichiometry [2]: 0.81 | Formation [1]: 0%
Compound: O=C(O)c1ccc(O/N=C/c2c(Cl)cccc2Cl)cc1

Formation [1]: 15%
Compound: O=C(O)c1cccc(/C=N/Oc2cccc(C(=O)O)c2)c1

Binding stoichiometry [2]: < 0.5 | Formation [1]: 8%
Compound: O=C(O)c1cccc(O/N=C/c2cc(F)cc(F)c2)c1

Formation [1]: 34%
Compound: O=C(O)c1ccccc1O/N=C/c1ccccc1C(F)(F)F

Formation [1]: 78%
Compound: O=C(O)c1ccccc1O/N=C/c1cc(F)cc(F)c1
